# Results: PMC3123137 (Journal of immunology (Baltimore, Md. : 1950), 2011)
# “Also recorded” adds a separate entry of the source. Bridge positions count the residues as written; N and C are the ends. Ends that are not written are not given here.
# Experiments:
# [1] = system: sheep erythrocytes; experiment: Hemolytic assay; format: cell-based
# In short: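 Sheep erythrocytes washed in VBS–5 mM Mg2+/EGTA; cell amount set by water-lysis titration to give OD405 ~1. Serially diluted test compound or anti-factor H SCR19–20 mAb mixed with cells and human lepirudin plasma (1:10 in VBS–Mg2+/EGTA), 37°C, 1 h, shaking. Lysis read as supernatant OD405 after centrifugation. Run ≥3 times with different donors' plasma; means ± SD of a representative run.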
# [2] = system: alternative pathway of complement; experiment: Inhibition of biomaterial-induced AP activation by immobilized peptide; format: biochemical, human
# [3] = molecular target: T1, factor H (Homo sapiens, UniProt P08603); experiment: ELISA, binding of purified factor H to immobilized peptide; conditions: summary statement
# T1 sequence (P08603 19-1231): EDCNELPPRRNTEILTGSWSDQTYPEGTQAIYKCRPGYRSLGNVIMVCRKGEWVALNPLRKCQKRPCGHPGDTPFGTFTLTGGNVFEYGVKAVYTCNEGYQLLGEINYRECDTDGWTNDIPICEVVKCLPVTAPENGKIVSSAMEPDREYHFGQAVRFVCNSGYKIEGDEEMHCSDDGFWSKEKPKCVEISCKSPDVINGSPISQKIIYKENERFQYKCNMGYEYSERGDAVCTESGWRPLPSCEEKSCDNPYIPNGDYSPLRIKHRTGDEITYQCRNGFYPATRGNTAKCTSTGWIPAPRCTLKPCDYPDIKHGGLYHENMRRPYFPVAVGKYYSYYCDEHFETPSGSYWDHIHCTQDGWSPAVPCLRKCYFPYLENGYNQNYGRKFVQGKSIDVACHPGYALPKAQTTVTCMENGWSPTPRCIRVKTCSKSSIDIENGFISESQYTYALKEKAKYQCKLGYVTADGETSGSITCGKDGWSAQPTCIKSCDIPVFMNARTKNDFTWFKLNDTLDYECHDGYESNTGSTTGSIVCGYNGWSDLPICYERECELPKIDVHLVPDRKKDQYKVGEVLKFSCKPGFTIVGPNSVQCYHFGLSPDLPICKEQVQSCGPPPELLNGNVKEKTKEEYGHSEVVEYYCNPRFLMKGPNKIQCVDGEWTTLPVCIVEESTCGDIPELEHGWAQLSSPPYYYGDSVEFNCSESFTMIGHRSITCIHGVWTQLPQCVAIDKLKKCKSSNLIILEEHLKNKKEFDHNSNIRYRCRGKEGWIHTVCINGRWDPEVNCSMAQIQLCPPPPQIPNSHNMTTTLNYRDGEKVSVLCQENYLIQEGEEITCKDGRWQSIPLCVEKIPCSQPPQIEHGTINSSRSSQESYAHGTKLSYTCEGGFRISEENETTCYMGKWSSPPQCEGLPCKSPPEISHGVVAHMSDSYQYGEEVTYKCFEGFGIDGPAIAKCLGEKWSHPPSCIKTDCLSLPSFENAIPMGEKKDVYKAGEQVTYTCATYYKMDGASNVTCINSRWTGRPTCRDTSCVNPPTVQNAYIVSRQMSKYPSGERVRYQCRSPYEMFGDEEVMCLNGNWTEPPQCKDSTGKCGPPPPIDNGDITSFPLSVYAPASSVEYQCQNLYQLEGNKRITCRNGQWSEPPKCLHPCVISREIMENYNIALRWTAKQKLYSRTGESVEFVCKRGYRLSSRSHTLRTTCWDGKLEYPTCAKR
# In short: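 Streptavidin (10 μg/ml in PBS) was coated overnight at 4°C and blocked with 2% BSA in PBS. Biotinylated test peptide or biotinylated linear compstatin control was added at 10 μg/ml for 30 min at RT. Purified human factor H was serially diluted in PBS from 2.5 μg/ml and bound for 1 h. Detection used goat anti-human factor H pAb, then HRP anti-goat IgG. Means ± SD, representative of three experiments.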
# [4] = molecular target: T1, factor H; experiment: Factor H capture from lepirudin plasma by immobilized peptide; format: binding; conditions: no streptavidin-biotin conjugation
# [5] = system: factor H cofactor activity; experiment: Factor H cofactor activity assay; format: biochemical, human; conditions: peptide expressed as fusion protein with phage PIII domain (Supplemental Fig. 2)
# [6] = molecular target: fH1–4 (Homo sapiens, UniProt P08603); experiment: Monoclonal phage ELISA, N-terminal fragment; format: binding; conditions: phage clone; coated wells, 1 h room temperature, anti-M13 HRP/ABTS
# fH1–4, sequence (P08603 19-264): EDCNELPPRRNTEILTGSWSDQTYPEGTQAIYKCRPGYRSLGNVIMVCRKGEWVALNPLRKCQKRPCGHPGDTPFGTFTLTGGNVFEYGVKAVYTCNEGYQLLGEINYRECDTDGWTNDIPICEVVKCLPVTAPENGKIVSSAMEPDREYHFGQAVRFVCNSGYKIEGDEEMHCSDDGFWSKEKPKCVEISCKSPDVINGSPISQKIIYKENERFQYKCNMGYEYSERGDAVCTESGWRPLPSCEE
# In short: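 Wells were coated overnight at 4°C with recombinant factor H SCR1–4 (5 μg/ml in PBS), with BSA wells in parallel, then blocked with 5% milk in PBST for 1 h. Amplified single third-round plaques were bound for 1 h at RT and washed six times with PBST. Detection used HRP anti-M13 mAb with ABTS. An unrelated cyclic-peptide phage served as control, and C3b as negative control.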
# [7] = system: cells; conditions: soluble inhibitor or heparin-coated surface; ref [8]–[11]; cited from earlier work
# [8] = system: immune cells; conditions: addition to blood, hemodialysis; ref [15]; cited from earlier work
# [9] = system: complement activation; conditions: cited from earlier work
# [10] = system: plasma proteins; conditions: ref [56], [57]; cited from earlier work
# [11] = system: various cells; conditions: ref [11], [58], [59]; cited from earlier work
molecule,measurement,setting,value
ASSGMCFTKKTVLC (disulfide 6-14 (inferred)) [4A1],Effect on hemolytic assay as phage PIII fusion protein,[1]; peptide expressed as fusion protein with phage PIII domain (Supplemental Fig. 2),affected
ASSSRCTYDHWCSH (disulfide 6-12 (inferred)) [5C6],Lysis of sheep erythrocytes,"[1]; 5C6 up to 40 μM, lepirudin plasma 1:10 in VBS–Mg2+/EGTA, 37°C, 1 h, OD405",No lysis
same,Interference with factor H cell-surface binding / surface recognition,"[1]; soluble 5C6 peptide, hemolytic assay (conclusion)",does not interfere with the cofactor activity or cell-surface binding properties of factor H; also recorded: did not interfere with the surface recognition properties of factor H
same,Inhibition of biomaterial-induced complement activation in undiluted plasma,"[2]; immobilized on model biomaterial surface, undiluted lepirudin plasma",substantial inhibition of biomaterial-induced complement activation
same,"Inhibition of complement, peptide coated directly onto polystyrene","[2]; peptide coated directly, no streptavidin-biotin conjugation",Neither factor H binding nor inhibition of complement was seen
same,Factor H-capturing activity,[3],high factor H-capturing activity while retaining its functional integrity; also recorded: able to capture factor H at high activity without interfering with its regulatory activity
same,"Factor H binding, peptide coated directly onto polystyrene",[4],Neither factor H binding nor inhibition of complement was seen
ASSYDVGYSHDCRF [5-2C6],Effect on cofactor assay as phage PIII fusion protein,[5],affected
same,Binding to fH1–4 (N-terminal regulatory region),[6],bound to the N-terminal regulatory region of factor H
compstatin,Biomaterial-induced activation and surface adhesion of cells,[7],inhibition of complement activation largely attenuates biomaterial-induced activation and surface adhesion of cells
same,Activation of immune cells and expression of pro-coagulative factors,[8],subsequent activation of immune cells and the expression of pro-coagulative factors
same,Filter-induced complement response,"[9]; addition to blood, hemodialysis, ref [15]",inhibited filter-induced complement response
heparin,Plasma protein binding specificity,[10],broad binding specificity for plasma proteins
same,Activation of cells,[11],induces activation of various cells
same,Biomaterial-induced activation and surface adhesion of cells,[7],inhibition of complement activation largely attenuates biomaterial-induced activation and surface adhesion of cells
same,Dependence of inhibition on factor H capturing,"[9]; heparin coating, ref [55]",independent of factor H capturing by heparin
same,Biomaterial-induced complement activation,"[9]; highly concentrated heparin coating, ref [14], [53]–[55]",inhibited biomaterial-induced complement activation
same,Complement activation at low concentrations in the fluid phase,"[9]; ref [14], [60]",may actually enhance complement activation at low concentrations in the fluid phase
"decay accelerating factor (CD55): AP regulator immobilized on surfaces (protein, UniProt P08174 35-353, looked up, immobilized on surfaces) Complement decay-accelerating …: DCGLPPDVPNAQPALEGRTSFPEDTVITYKCEESFVKIPGEKDSVICLKGSQWSDIEEFCNRSCEVPTRLNSASLKQPYITQNYFPVGTVVEYECRPGYRREPSLSPKLTCLQNLKWSTAVEFCKKKSCPNPGEIRNGQIDVPGGILFGATISFSCNTGYKLFGSTSSFCLISGSSVQWSDPLPECREIYCPAPPQIDNGIIQGERDHYGYRQSVTYACNKGFTMIGEHSIYCTVNNDEGEWSGPPPECRGKSLTSKVPPTVQKPTTVNVPTTEVSPTSQKTTTKTTTPNAQATRSTPVSRTTKHFHETTPNKGSGTTS",Biomaterial-induced complement after immobilization of AP regulators,"[9]; immobilized regulator, ref [39]–[41]",attenuated biomaterial-induced complement
